Results reported in PMC6398930 (Bioorganic & medicinal chemistry letters, 2019).

Key:
[1] = Intrinsic and predicted hepatic clearance in human liver microsomes; format: in vitro ADME
Procedure, shortened: (§1)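 Part of an outsourced Tier 1 in vitro DMPK panel. Intrinsic clearance was measured in liver microsomes from the species named in each line and scaled. Predicted hepatic clearance was derived from the same microsomal experiments.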

[2] = Intrinsic and predicted hepatic clearance in mouse liver microsomes; format: in vitro ADME; conditions: for CLint scaled / Predicted hepatic clearance mCLHEP: mouse, liver microsomes
Procedure, shortened: as §1

[3] = molecular target: T1, GIRK1/2 (Homo sapiens, UniProt P48051+P48549); assay: Thallium flux assay, GIRK1/2 expressing HEK293 cells; format: cell-based; conditions: for Loss of GIRK1/2 potency/activity relative to 15a: compared with parent amide/phenyl compound 15a; for Selectivity GIRK1/2 vs GIRK1/4 (in words): thallium flux
T1 sequence (P48549 1-501): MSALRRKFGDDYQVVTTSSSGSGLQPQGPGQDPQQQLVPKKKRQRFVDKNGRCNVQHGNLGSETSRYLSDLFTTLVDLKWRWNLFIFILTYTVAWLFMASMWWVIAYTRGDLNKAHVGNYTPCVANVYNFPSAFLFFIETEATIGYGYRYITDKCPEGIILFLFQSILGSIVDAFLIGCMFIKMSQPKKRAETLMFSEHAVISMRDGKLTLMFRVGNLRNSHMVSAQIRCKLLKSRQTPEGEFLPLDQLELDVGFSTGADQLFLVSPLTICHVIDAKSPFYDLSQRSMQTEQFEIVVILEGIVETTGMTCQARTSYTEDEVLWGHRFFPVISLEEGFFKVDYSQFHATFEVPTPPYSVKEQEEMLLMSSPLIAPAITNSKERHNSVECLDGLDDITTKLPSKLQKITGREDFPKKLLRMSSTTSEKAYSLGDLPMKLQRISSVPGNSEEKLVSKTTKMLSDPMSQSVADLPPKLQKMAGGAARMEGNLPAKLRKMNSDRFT
T1 sequence (P48051 1-423): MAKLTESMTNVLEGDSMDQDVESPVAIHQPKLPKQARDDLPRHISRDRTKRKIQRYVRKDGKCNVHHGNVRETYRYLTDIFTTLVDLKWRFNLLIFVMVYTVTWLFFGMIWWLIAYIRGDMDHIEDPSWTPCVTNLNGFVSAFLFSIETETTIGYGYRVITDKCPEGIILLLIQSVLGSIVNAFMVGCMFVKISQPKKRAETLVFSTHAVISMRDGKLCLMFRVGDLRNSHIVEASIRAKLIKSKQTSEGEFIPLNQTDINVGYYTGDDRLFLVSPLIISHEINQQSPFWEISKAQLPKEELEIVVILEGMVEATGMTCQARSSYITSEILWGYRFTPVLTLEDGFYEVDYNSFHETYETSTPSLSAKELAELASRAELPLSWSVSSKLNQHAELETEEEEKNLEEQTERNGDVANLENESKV

[4] = Plasma unbound fraction, mouse plasma; format: in vitro ADME
[5] = Stability in Human Liver S9 fractions; format: in vitro ADME

Structure (SMILES) | CLint scaled ([1]; human, liver microsomes) | CLint scaled [2] | other results
Cc1cc(NC(=O)Cn2nnc(-c3ccccc3)n2)n(C2CCCCC2)n1 [15a] | 186 mL/min/kg | 2920 mL/min/kg | 
Cc1cc(NC(=S)Cn2nnc(-c3ccccc3)n2)n(C2CCCCC2)n1 [15b] | 346 mL/min/kg | > 5930 mL/min/kg | Loss of GIRK1/2 potency/activity relative to 15a [3]: ~7 fold; Predicted hepatic clearance mCLHEP [2]: >88.7 mL/min/kg; Recovery in mouse plasma (in words) [4]: poor recovery
Cc1cc(NC(=O)Cn2nnc(-c3ccccc3)n2)n(C2CCC(F)(F)CC2)n1 [15d] | 77.3 mL/min/kg | 723 mL/min/kg | 
Cc1cc(NC(=O)Cn2nnc(-c3ccccc3)n2)n(C2CCS(=O)(=O)C2)n1 (stereo not shown) [15k] | < 23.1 mL/min/kg | < 49.5 mL/min/kg | Stability in human liver microsomes (in words) [1]: stable; Predicted hepatic clearance hCLHEP ([1]; human, liver microsomes): <10.7 mL/min/kg; Stability in mouse liver microsomes (in words) [2]: stable; Predicted hepatic clearance mCLHEP [2]: <31.9 mL/min/kg; Stability in human S9 fractions (in words) [5]: stable; CLHEP in Human Liver S9 fractions ([5]; human liver S9): <1.0 mL/min/kg; CLint scaled ([5]; human, liver S9 fractions): 2.6 mL/min/kg
Cc1cc(NC(=O)Cn2nnc(-c3ccccc3)n2)n(CC2CCCCC2)n1 [15q] | 753 mL/min/kg | > 5930 mL/min/kg | Selectivity GIRK1/2 vs GIRK1/4 (in words) [3]: lost selectivity between GIRK1/2 and GIRK1/4
Cc1cc(NC(=O)Cn2nnc(-c3cccnc3)n2)n(C2CCCCC2)n1 [16a] |  |  | Loss of GIRK1/2 potency/activity relative to 15a [3]: > 20 fold
Cc1cc(NC(=O)Cn2nnc(-c3ccccn3)n2)n(C2CCCCC2)n1 [16b] |  |  | Loss of GIRK1/2 potency/activity relative to 15a [3]: > 20 fold
Cc1cc(NC(=O)Cn2nnc(-c3ccc(Cl)c(Cl)c3)n2)n(C2CCCCC2)n1 [16d] | 99.9 mL/min/kg | 489 mL/min/kg | 
Cc1cc(NC(=O)Cn2nnc(-c3cccc(F)c3)n2)n(C2CCCCC2)n1 [16g] | 162 mL/min/kg | 2710 mL/min/kg | Selectivity GIRK1/2 vs GIRK1/4 (in words) [3]: more selective for GIRK1/2 vs. GIRK1/4
Cc1cc(NC(=O)Cn2cc(-c3ccccc3)nn2)n(C2CCCCC2)n1 [17a] | 54.6 mL/min/kg | 596 mL/min/kg | 
Cc1cc(NC(=O)Cn2nncc2-c2ccccc2)n(C2CCCCC2)n1 [17b] | 209 mL/min/kg | 3490 mL/min/kg | 
Cc1cc(NC(=O)Cn2ccc(-c3ccccc3)n2)n(C2CCCCC2)n1 [17e] |  |  | GIRK1/2 potency, fold less potent than 17f ([3]; 17e vs 17f): ~ 8 fold
Cc1cc(NC(=O)Nc2ccc(F)c(F)c2)n(Cc2ccccc2)n1 [compound 1, reference compound] |  |  | Selectivity GIRK1/2 vs GIRK1/4 (in words) [3]: activate GIRK1/2 preferentially over GIRK1/4
